SENP6 inh – inhibitors of human SENP6 protease; actives 1.8% (n = 330,000); Q9GZR1; Recombinant SENP6 catalytic domain, aminoluciferin luminescence; inhibition, % at 10 µM;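 active = inhibition above about 50% at the single tested dose, limit read from the data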;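 note: plate controls were DMSO wells with enzyme for no effect and DMSO wells lacking enzyme for full effect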
Apaf-1 inh – blocks human Apaf-1 apoptosome activity; actives 0.71% (n = 330,000); O14727; reconstituted apoptosome caspase-3 activity, DEVD-Rh110 fluorescence; inhibition, % at 20 µM; AID 489030; active = inhibition of at least 40% at 20 µM;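 note: plate controls were DMSO wells for no effect and DEVD-CHO caspase inhibitor wells for full effect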
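Material: reconstituted apoptosome with Apaf-1, cytochrome c, caspase-9, procaspase-3, dATP; medium: pH 7.5 Hepes buffer with CHAPS, BSA, DTT; also added: cytochrome c and DEVD-Rh110 substrate; timing: 30 min plus 50 min, RT; signal: Rh110 fluorescence intensity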
SENP8 block-1 – SENP8 protease inhibition; Q96LD8; purified SENP8, Z-RLRGG-aminoluciferin cleavage, luminescence; inhibition, % at 10 µM; actives 1.2% (n = 330,000); in the data active = inhibition above about 50%
Target sequence (Q96LD8 whole entry, looked up): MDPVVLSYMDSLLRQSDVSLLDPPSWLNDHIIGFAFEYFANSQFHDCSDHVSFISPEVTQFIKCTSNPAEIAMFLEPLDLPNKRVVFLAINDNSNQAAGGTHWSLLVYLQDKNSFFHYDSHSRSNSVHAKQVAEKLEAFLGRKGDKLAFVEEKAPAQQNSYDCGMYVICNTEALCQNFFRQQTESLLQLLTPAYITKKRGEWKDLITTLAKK
UBC13 polyUb – blocks human UBC13 polyubiquitin chain formation; actives 0.47% (n = 330,000); TR-FRET; P61088; inhibition, % at 20 µM; in the data active = inhibition above about 45%, passing the limit was not always enough
SENP7 inh – SENP7 protease inhibition. actives 1.5% (n = 330,000). inhibition, % at 5 µM. AID 434973. recombinant SENP7, Z-RLRGG-aminoluciferin luminescence, 40 min. Q9BQF6;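 active = inhibition above about 50% at the single test dose, limit read from the data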;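 note: plate controls were DMSO with enzyme for no effect and no enzyme buffer wells for full effect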
SENP8 block-2 – SENP8 (human) protease inhibition. recombinant SENP8, Nedd8 substrate fluorescence. inhibition, % at 20 µM. actives 0.64% (n = 360,000). AID 602440; in the data active = inhibition mostly above about 40%, no sharp cut-off; inactive = mostly below about 27%
SENP8 conf – human SENP8 inhibition, confirmed. inhibition, % at 12.5 µM. Recombinant SENP8, Z-RLRGG-aminoluciferin luminescence, 60 min. AID 488912. actives 40% (n = 6,200). shares compounds with SENP7 inh;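 active = mean inhibition across replicates above about 50%, limit read from the data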
SENP6 conf – confirmation of human SENP6 protease inhibitors | shares compounds with SENP7 inh | recombinant SENP6, Z-RLRGG-aminoluciferin luminescence | inhibition, % at 12.5 µM | actives 58% (n = 6,200)
SENP7 conf – confirmation of human SENP7 protease inhibitors; actives 69% (n = 6,200); shares compounds with SENP7 inh; AID 488917; recombinant SENP7, Z-RLRGG-aminoluciferin luminescence, 40 min; inhibition, % at 12.5 µM
Casp3 SENP sel – caspase-3 inhibition (SENP selectivity assay) | purified caspase-3, Z-DEVD-aminoluciferin luminescence, 60 min | shares compounds with SENP7 inh | actives 60% (n = 6,200) | inhibition, % at 12.5 µM;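 active = mean inhibition above about 50%, limit read from the data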;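 note: plate controls were enzyme with DMSO for no effect and wells without caspase-3 for full effect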
Target sequence (P42574 28-227 limits assumed): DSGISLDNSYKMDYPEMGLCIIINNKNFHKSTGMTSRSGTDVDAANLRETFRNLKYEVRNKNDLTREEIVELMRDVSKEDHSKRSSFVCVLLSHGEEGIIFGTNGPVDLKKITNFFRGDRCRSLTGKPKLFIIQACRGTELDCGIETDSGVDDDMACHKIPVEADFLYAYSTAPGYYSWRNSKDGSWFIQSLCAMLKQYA
Luc interf – luminescence interference (SENP counter-screen) | shares compounds with SENP7 inh | Pre-incubated SENP8/Z-RLRGG-aminoluciferin, luciferase luminescence interference | inhibition, % at 12.5 µM | actives 39% (n = 6,200);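 active = mean inhibition above about 50% when retested at one dose, limit read from the data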;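 note: plate controls were DMSO wells with completed reaction for no effect and substrate without enzyme for full effect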
The depositor's hits bear a star; i = inactive; / = not tested or not shown. Compounds with a hit are over-represented: about 3.1% of the library has one in this group of screens.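 Rule for the calls, unless noted: active = mean inhibition above about 50% in the one-dose retest (limit read from the data); inactive = the rest.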

SMILES	SENP6 inh	Apaf-1 inh	SENP8 block-1	UBC13 polyUb	SENP7 inh	SENP8 block-2	SENP8 conf	SENP6 conf	SENP7 conf	Casp3 SENP sel	Luc interf
Cc1ccc(C(=O)OCC(=O)Nc2ccc3c(c2)OCO3)o1	4	9	-7	-4	-5	15	/	/	/	/	/
COc1cccc(C(C)(O)c2nc(/C=C/c3ccccc3)cs2)c1 (stereo not drawn)	/	/	/	/	/	-2	/	/	/	/	/
COCCN(Cc1ccc(C)cc1)C(=O)[C@H]1O[C@@H](n2ccc(=O)[nH]c2=O)[C@H](O)[C@@H]1O	/	/	/	/	/	17	/	/	/	/	/
Cc1ccnc2ccc(-c3nc4ccccc4o3)cc12	88*	14	71*	16	83*	i	25	20	58*	40	9
O=C(Nc1ccc(F)cc1)Nc1cccnc1Cl	81*	4	77*	6	85*	16	-7	78*	96*	88*	81*
O=C(c1ccccc1F)N1CCN(c2ccc([N+](=O)[O-])c(NCC3CCCO3)c2)CC1 (stereo not drawn)	2	7	4	-45	54*	24	-12	-8	-10	3	-2
CCN(CC)CCNC(=O)c1ccc(N2CCCCC2)c(NS(=O)(=O)c2ccc(C)cc2)c1	-18	14	7	27	8	-23	/	/	/	/	/
O=C(/C=C/Nc1ccccc1C(F)(F)F)c1ccco1	77*	6	54*	1	69*	-27	2	60*	87*	51*	44
COc1cc(/C=N/Nc2ccc(C(=O)O)cc2)ccc1O	99*	-17	96*	-4	98*	-224	98*	98*	103*	94*	97*
N/C(=N/OC(=O)c1ccccc1F)c1nonc1N	98*	10	93*	-9	98*	21	95*	95*	101*	97*	96*
Cc1ccc2nc(N3C(=O)CNC3=S)sc2c1	94*	-4	91*	-15	89*	-26	-8	92*	100*	95*	27
O=C(c1ccccc1)c1ccc(Cn2cc(-c3ccccc3)nn2)cc1	61*	17	58*	4	52*	13	52*	65*	83*	31	17
Cc1ccc(SCC(=O)OCC(=O)NCC2CCCCC2)cc1C	-25	12	-17	-2	12	13	/	/	/	/	/
Cc1ccnc(NC(=O)/C=C/c2ccccc2Cl)c1	96*	1	93*	1	98*	-3	82*	92*	91*	94*	63*
O=C(NCc1cccnc1)C(=O)NCC1OCCCN1S(=O)(=O)c1cc(F)ccc1F (stereo not drawn)	/	/	/	/	/	11	/	/	/	/	/
C[C@@H]1CN([C@H](C)CO)C(=O)CCCn2cc(nn2)CO[C@H]1CN(C)C(=O)Nc1ccc(C(C)(C)C)cc1	/	/	/	/	/	19	/	/	/	/	/
O=C(NCC1CCCCC1)c1ccc2sc([C@H]3C[C@H](O)[C@@H](CO)O3)nc2c1	/	/	/	/	/	9	/	/	/	/	/
CCCCN1C[C@H](CSC)[C@@H](CC(=O)Nc2ccc(Br)cc2)C1=O	/	/	/	/	/	4	/	/	/	/	/
CC12CCC(O)CC1=CCC1C2CCC2(C)C3=NN=CC3CC12 (stereo not drawn)	/	/	/	/	/	18	/	/	/	/	/
O=C(/C=C/Nc1ccccc1)c1ccc(Cl)cc1Cl	3	22	83*	-4	87*	-39	89*	92*	98*	82*	64*
NC(=O)c1ccccc1N/C=C/C(=O)c1ccc(Cl)cc1	84*	18	64*	0	93*	i	48	78*	76*	90*	29
COc1cccc(-c2ccc(NC(=O)C3CCCN(Cc4ccccn4)C3)cc2)c1 (stereo not drawn)	/	/	/	/	/	7	/	/	/	/	/

High-throughput results from PubChem BioAssay.
